# The list is not random: actives were taken first. Their share in the collection is about 1.9%.
# Glyco luc inh: blocks N-linked glycosylation in D54 reporter cells. D54 ERlucT glycosylation luciferase reporter, 24 h; percent of 100 nM tunicamycin response. reporter increase, % at 12.5 µM. 360,000 tested, 0.23% active;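 active = mean luciferase reporter signal, scaled so untreated is 0 and the glycosylation-blocking control 100, at or above a set limit in every replicate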;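 also: luciferase carries N-glycosylation sites so blocking glycosylation raises the light; 0% = median of neutral control wells and 100% = median of 100 nM tunicamycin wells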
# Vif inh: HIV Vif inhibition; HEK293T cells, Vif self-association by quenched fluorescence, imaging, 24 h; inhibition, % at 7.49 µM; 340,000 tested, 0.35% active; AID 602346; in the data active = inhibition above about 50%, passing the limit was not always enough
# aDG glyco up: alpha-DG glycosylation activation; activation, % at 10 µM; Pro5-aDG cells, alpha-DG glycosylation AlphaScreen (IIH6); 0% Pro5, 100% B10-LARGE cell signal; 360,000 tested, 0.22% active;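 active = activation of at least 8% versus controls, or a plate z-score of at least 8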;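 also: Pro5 are CHO cells carrying HIG-tagged alpha-DG that lacks glycosylation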
# UCH37 DUB inh: human UCH37 deubiquitinating enzyme inhibition. purified proteasome/UCH37, Ub-AMC cleavage fluorescence. inhibition, % (no concentration beside the values). 330,000 tested, 0.33% active;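 active = mean inhibition over replicate wells above about 20%, limit read from the data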;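 also: 0% = compound-free wells with enzyme and 100% = wells lacking proteasome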
# Target sequence (Q9Y5K5 whole entry, looked up): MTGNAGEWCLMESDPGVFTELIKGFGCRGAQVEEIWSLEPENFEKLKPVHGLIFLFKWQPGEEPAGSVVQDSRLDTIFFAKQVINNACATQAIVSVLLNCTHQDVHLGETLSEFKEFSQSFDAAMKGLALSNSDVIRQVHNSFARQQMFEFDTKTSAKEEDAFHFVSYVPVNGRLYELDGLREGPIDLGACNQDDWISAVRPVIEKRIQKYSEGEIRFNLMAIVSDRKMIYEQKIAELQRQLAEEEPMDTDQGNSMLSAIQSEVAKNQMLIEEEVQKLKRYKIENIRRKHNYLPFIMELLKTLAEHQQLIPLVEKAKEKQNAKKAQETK
#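 Material: Human UCH37 enzyme supplied as purified proteasome complex | Schedule: 30 min compound-proteasome preincubation then 25 min substrate reaction, room temperature | Detection: AMC fluorescence from Ub-AMC cleavage, excitation 355 nm, emission 460 nm | Benchmarks: Wells without proteasome as full block, compound-free enzyme plus substrate as uninhibited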
# MsrA act: activates bovine MsrA enzyme | purified bovine MsrA, absorbance read-out | 360,000 tested, 0.3% active | activation, % at 10.6 µM; in the data active = activation above about 7.5%;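 also: 0% = vehicle and 100% = reference activator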
# MsrA inhibitor: bovine MsrA inhibition; purified bovine MsrA, absorbance read-out; inhibition, % at 15.5 µM; 360,000 tested, 0.75% active; AID 651718;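 also: 0% = vehicle wells with enzyme and 100% = reference inhibitor wells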
# MsrA conf: confirmation of bovine MsrA inhibitors | shares compounds with MsrA inhibitor | inhibition, % at 15.5 µM | 2,300 tested, 41% active | purified bovine MsrA, absorbance read-out;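 also: coupled to thioredoxin reductase with NADPH and selenocystamine and DMSO as substrate; 0% = vehicle only and 100% = full effect of reference inhibitor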
# An asterisk follows results filed as active; i = inactive; . = not tested or not shown. Rule as the data show it, unless noted: active = inhibition above about 4.5%; inactive = the rest.
SMILES,Glyco luc inh,Vif inh,aDG glyco up,UCH37 DUB inh,MsrA act,MsrA inhibitor,MsrA conf
CCOc1ccc(C2=CS/C(=C(\C#N)c3nnc4n3CCCCC4)N2CC)cc1,-4,-9,0,13,-4,3,.
O=C(Cc1ccc([N+](=O)[O-])cc1)NN=Cc1ccco1,.,.,.,1,.,.,.
Fc1ccccc1-c1n[nH]c(=S)n1/N=C/c1c[nH]c2ccccc12,-1,-5,0,.,0,11*,7.3*
Cc1ccc2c(c1)[C@H]1[C@H](CO2)[C@H](c2ccccc2)[C@]2(C)C(=O)Nc3ccccc3C(=O)N12,13,-3,0,0,-1,0,.
CC(C)c1ccc(C(=O)Nc2ccc(S(=O)(=O)NC3=NCCCCC3)cc2)cc1,-5,-8,0,.,2,1,.
CC(=O)c1ccc(N2CCN(C(=O)c3ccc4c(c3)OCO4)CC2)cc1,.,.,1,2,-8,4.8*,4
Cn1nnc2sc3c(c2c1=O)CCCC3,1,-11,0,5,-1,5.0*,5.8*
Oc1ccc(/C=N/Nc2cc(N3CCOCC3)nc(N3CCOCC3)n2)cc1O,-2,-3,0,.,-5,4.7*,4
CCC(=O)OCCNc1cc(Sc2nc3ccccc3[nH]2)c2nonc2c1[N+](=O)[O-],-3,-1,0,7,-17,5.0*,2
CC(=O)COc1ccc2oc(=O)cc(-c3cc4ccccc4o3)c2c1,1,5,0,-8,-3,13*,12*
CCOC(=O)c1sc(N)c(C(=O)Nc2ccccc2)c1C,-2,5,-1,5,-4,4.8*,2
O=c1c2ccccc2nc(/C=C/c2c[nH]c3ccccc23)n1CCO,2,-7,0,-12,-1,5.0*,3
CN(/N=C/c1cccs1)c1cc(=O)n(C)c(=O)[nH]1,2,5,0,.,-8,9.0*,5.8*
COc1ccc(Cc2nnc(NC(=O)c3cccc(C)c3)s2)cc1,2,-1,0,2,-4,-1,.
N#C/C(=N\Nc1ccccc1)C(=N)N1CCOCC1,0,1,0,.,-10,5.1*,2
Cc1cc(O)c(C(C)C)cc1N=Cc1ccc(N(C)C)cc1,1,0,1,8,-5,4.9*,4
CCc1nnc(NC(=O)CCc2ccc(C)o2)s1,0,0,0,0,-2,0,.
COC(=O)c1sccc1NC(=O)c1ccc(Br)o1,-1,-8,0,0,2,5.7*,3
COc1ccc(-c2cc(C(F)(F)F)nc(SCCC(=O)N3CCN(C)CC3)n2)cc1,1,-6,0,-1,-8,0,.
O=C(O)CSc1nnc(Cc2ccccc2)n1Cc1ccccc1,2,-3,0,1,-4,-1,.
CCC(C)NC(=O)CSc1nc(-c2cccs2)cc(C(F)(F)F)n1 (configuration not stated),-4,22,0,-4,-4,6.2*,1
NS(=O)(=O)c1ccc(NC(=O)/C=C/c2cccs2)cc1,1,-25,0,-4,-11,8.2*,5.1*
O=S1(=O)N=C(N2CCCc3ccccc32)c2ccccc21,2,1,0,-2,-2,10*,3
O=C(NNC1=NC2(CCCC2)Cc2ccccc21)c1ccncc1,0,-7,0,5,-5,4.7*,1
CCN=C(NN=Cc1ccc([N+](=O)[O-])cc1)SC,.,.,.,4,.,.,.
SMILES,Glyco luc inh,Vif inh,aDG glyco up,UCH37 DUB inh,MsrA act,MsrA inhibitor,MsrA conf
CCN(CC)c1ccc(-c2nnc(SCC(=O)N(CCOC)c3c(N)n(CC(C)C)c(=O)[nH]c3=O)o2)cc1,1,3,0,9,-6,5.3*,4
Cc1cc(=O)[nH]c(N/N=C/c2sccc2C)n1,1,-5,0,.,-4,4.8*,5.3*
Cc1ccc(C=NNC(=O)c2csc3c2CCCC3)cc1,.,.,.,1,.,.,.
Cc1cc(C=NNc2nc(N)ncc2[N+](=O)[O-])c(C)n1-c1cccc(C(F)(F)F)c1,.,.,.,6,.,.,.
Cc1c(OCC(=O)N(C)C)ccc2c(-c3ccccc3)cc(=O)oc12,-1,.,0,1,-6,18*,16*
CCOC(=O)/C(C#N)=C/c1cn(CCC(=O)O)nc1-c1ccc(OC)cc1,1,5,0,9,-5,5.0*,2
S=c1[nH]nc(-c2cccnc2)n1/N=C/c1ccccc1,4,-8,0,.,1,0,.
COCc1[nH][nH]c(=O)c1C=NN1CCOCC1,.,.,.,6,.,.,.
Cc1onc(-c2ccccc2)c1C(=O)NN=C/C(Br)=C/c1ccccc1,.,.,.,-1,.,.,.
O=C(OCC(=O)N1CCN(C(=O)c2ccco2)CC1)c1ccccc1NCCO,-1,2,0,i,-2,4.7*,1
C(=C\c1nc2ccccc2[nH]1)/c1ccccc1,-14,-2,0,-298,-9,4.7*,4
CCOC(=O)C1CCN(S(=O)(=O)c2cccc(-c3cn4cccnc4n3)c2)CC1,-1,-14,0,-251,-1,2,.
CCOc1ccccc1NC(=S)NC(=O)C1CC1,3,-3,0,.,1,7.4*,7.2*
Cc1nn(-c2ccccc2)c(C)c1C=NO,.,.,.,0,.,.,.
CC(=O)Nc1ccc(C(=O)NN=C(C)CC(=O)Nc2ccc(OCc3ccccc3)cc2)cc1,.,.,.,-1,.,.,.
O=C(COc1ccc(S(=O)(=O)N2CCOCC2)cc1Cl)NCCN1CCOCC1,2,-4,0,-2,-3,0,.
COc1ccc(CCC(=NO)C2(O)CCCCC2)cc1,.,.,.,6,.,.,.
O=Nc1c(O)[nH]c2ccc(F)cc12,0,-13,0,7,-11,1,.
Cc1ccc(NC(=S)C2=C(O)c3ccccc3N(C)S2(=O)=O)cc1,2,5,0,21*,-13,4.8*,4
O=C1Nc2ccccc2C1=NN=Cc1ccc(O)c(O)c1,.,.,.,13,.,.,.
COc1ccc(C(C)=NNC(=O)CNC(=O)c2ccncc2)c(OC)c1,.,.,.,2,.,.,.
O=[N+]([O-])c1cnc(Nc2ccc(Cl)cn2)c([N+](=O)[O-])c1,6,-4,2,6,2,6.1*,8.0*
